# EBNA-1 inhibitor: blocks EBNA-1 binding to DNA. EBNA-1 DNA binding, fluorescence polarization. inhibition, % at 14.8 µM. actives 0.34% (n = 300,000); in the data active = inhibition above about 28%
# PABP FP inh: PABP-poly(A) binding inhibition | P11940 | PABP-poly(A) RNA binding, fluorescence polarization | inhibition, % at 35 µM | actives 1% (n = 290,000) | AID 2014;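 note: calls also rest on retests at 20 µM and on dose response follow-up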
# ZTA DNA inh: blocks Epstein-Barr virus ZTA, an EBNA-1 counter-screen. inhibition, % at 11 µM. AID 2234. actives 0.15% (n = 320,000). P03206. ZTA-DNA binding, fluorescence polarization; in the data active = inhibition above about 33%
# HCV NS3 hel inh: blocks Hepatitis C virus NS3 helicase unwinding | NS3 helicase DNA unwinding, Cy5 molecular beacon fluorescence | actives 0.56% (n = 290,000) | inhibition, % at 10.9 µM;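 active = inhibition above the mean of all tested compounds plus 3 SD, set per campaign, cut at about 35% in these data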;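 note: 0% = DMSO wells and 100% = thioflavine S control wells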
#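 assay system = NS3 helicase fragment of HCV | buffer or medium = MOPS pH 6.5, MgCl2, DTT, Tween20, BSA | timing = 60 min unwinding reaction at 25 °C after ATP addition | signal = Cy5 beacon fluorescence read at start and 1 h | read-out basis = % inhibition of unwinding | control set = low DMSO, high thioflavine S at 110 µM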
# eIF4H FP inh: inhibitors of RNA binding by human eIF4H; AID 2012; eIF4H fluorescence polarization binding assay; Q15056; actives 0.94% (n = 290,000); inhibition, % at 35 µM;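 note: calls also rest on retests at 20 µM and on dose response follow-up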
# MLLE-PAM2 inh: blocks PAM2 peptide binding to the PABP1 MLLE domain. inhibition, % at 20 µM. actives 0.36% (n = 360,000). AID 588489. GST-MLLE / FITC-PAM2 fluorescence polarization; in the data active = inhibition above about 35%, passing the limit was not always enough;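 note: plate controls were DMSO wells with GST-MLLE for no effect and wells lacking GST-MLLE protein for full effect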
# * hit, by the source's call; / = no result given; + = active, no number. Only some compounds are listed: those with a hit (about 2.1% of all), similar ones and a draw of the others. Unless noted, the rule behind the calls is not given here.
SMILES,EBNA-1 inhibitor,PABP FP inh,ZTA DNA inh,HCV NS3 hel inh,eIF4H FP inh,MLLE-PAM2 inh
COc1cccc(-c2nc(CS(=O)(=O)CC(=O)Nc3c(C)cccc3C)c(C)o2)c1,2,-2,1,-1,-5,-6
COc1cccc(CNC(=O)c2ccc(NC3=NC4CS(=O)(=O)CC4S3)cc2)c1 (stereo not given),2,-4,16,-3,-14,-100
Cc1ccc(-n2c(N)c(C(N)=O)sc2=S)c(C)c1,-1,16,-4,-4,60*,35
O=C(CCc1nnc2ccc(NCc3ccco3)nn12)Nc1ccccn1,-6,43,-15,-3,88*,14
O=C(N/N=C/c1cccc(O)c1)c1cc(-c2ccc3c(c2)OCO3)n[nH]1,-10,3,10,2,-6,0
Cc1c(NC(=O)Oc2ccccc2)sc(=S)n1C,6,4,-1,2,-3,39*
O=C(CNC(=O)c1ccccc1O)N/N=C/c1ccccn1,2,-10,11,10,-2,4
O=C(NCC1OCCc2ccccc21)c1ccc(NC(=O)c2ccc(Cl)cc2)cc1 (stereo not given),32*,-18,1,-3,-2,-5
O=C(CSc1ccc(-c2ccco2)nn1)NCc1ccccc1,5,6.9*,8,9,97*,32
COc1cccc(-c2nc(CSCC(=O)NCC3CCCO3)c(C)o2)c1 (stereo not given),-17,-1,2,8,-5,46*
Cc1cccc(CSc2ccc(-c3ccco3)nn2)c1,-1,59*,-5,10,52*,17
COc1ccc(/C=C/C(=O)Oc2cc(C)[nH]c(=O)c2[N+](=O)[O-])cc1OC,-5,7,3,2,-3,9
Cc1ccc(CSc2ccc(-c3ccco3)nn2)cc1,10,-68,0,25,66,12
O=C(CCl)N1N=C(c2ccco2)CC1c1ccco1 (stereo not given),7,31*,5,28,54*,7
NS(=O)(=O)c1ccc(N=Nc2c[nH]c(=O)c(O)c2)cc1,-6,33*,-8,9,54*,102
O=C(NCc1ccc(F)cc1)C1CCCN1C(=O)NCc1ccccc1 (stereo not given),0,-14,1,10,-6,-1
CC(Oc1ccccc1Cl)C(=O)Nc1ccc(S(=O)(=O)N2CCN(C)CC2)cc1 (stereo not given),/,/,/,/,/,40*
COc1ccc(/C=N/n2cnc3c([nH]c4ccc(Br)cc43)c2=O)cc1CN1CCOCC1,-1,-11,-11,1,2,/
CCOc1ccccc1-n1c(=S)sc2c(=O)n(-c3ccc(C)cc3)c(=S)[nH]c21,-3,58*,1,10,+,21
Cc1ccc2nc(N/N=C/c3ccco3)cc(C)c2c1,1,-4,-27,0,-2,-16
O=C(CCCN1C(=O)/C(=C\c2ccccc2)SC1=S)Nc1cccc(C(=O)O)c1,19,12,19,-22,0,11
CC[N+](C)(C)CC/C=C1/c2ccccc2Sc2ccc(Cl)cc21,-6,-2,5,-45,-3,0
COc1cc(C2C(C#N)=C(N)N(N(C)C)C3=C2C(=O)CCC3)cc(OC)c1OC (stereo not given),8,5,-14,5,-6,16
CC(C)N(C(=S)NCc1ccccc1)C(C)C,-3,2,-1,-14,-6,-66
COc1ccccc1NC(=O)N(Cc1ccccc1)c1ccccn1,-11,7,-23,-3,-5,14
SMILES,EBNA-1 inhibitor,PABP FP inh,ZTA DNA inh,HCV NS3 hel inh,eIF4H FP inh,MLLE-PAM2 inh
O=C1CC(c2ccco2)CC(O)=C1C=Nc1cc(Cl)cc(Cl)c1 (stereo not given),-4,30,11,22,54,14
O=C(Nc1cccs1)Nc1c(F)cc(F)cc1Br,-1,1,0,4,4,23
CC1=C(C#N)C(=O)N(C2CCS(=O)(=O)C2)C(=O)/C1=C\c1ccco1 (stereo not given),63*,88*,79*,6,102*,/
NC(=O)C1CCCNC1 (stereo not given),8,66*,-7,/,79*,-2
C=CCc1cccc(C=Nc2ccc(Br)cc2)c1O,5,-1,8,3,2,-10
COc1ccc(/C=C(\C#N)C(=O)OCC(=O)Nc2c(C)cccc2C)cc1,18,-2,-8,1,-6,-16
O=C(Cc1nn[nH]n1)Nc1cc(Cl)cc(Cl)c1,-15,3,-8,-17,3,-5
NS(=O)(=O)c1ccc(-c2ccc(/C=C3\NC(=S)NC3=O)o2)cc1,1,25,10,-2,79*,12

# Bioassay records from PubChem.
